According to ChEMBL document CHEMBL4689842, “EUbOPEN Chemogenomics Library wave 1” (2021):

Assays:
Assay type in all cases: toxicity, cell-based
U2OS [1] = assay: Incucyte cell viability with U2OS; settings: human, 10 µM, compound concentration 10 uM; further: filed as whole numbers so only -1 and 0 and 1 occur
Fibroblast = assay: Incucyte cell viability with human fibroblast; settings: 10 µM, compound concentration 10 uM; further: filed as whole numbers so only -1 and 0 and 1 occur
HEK-293T = assay: Incucyte cell viability with HEK293T; settings: human, 10 µM, compound concentration 10 uM; further: filed as whole numbers so only -1 and 0 and 1 occur
U2OS [2] = assay: Multiplex assay against U2OS; settings: human
Outline: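 Live cells were stained at seeding with Hoechst33342, BioTracker Green Microtubule Cytoskeleton Dye, MitoTracker Red and Annexin V Alexa Fluor 680. Following compound addition, they were imaged on a CQ1 microscope at 37°C and 5% CO2 and gated by CellPathfinder machine learning into Hoechst high-intensity objects or normal cells, with normal cells split into healthy, pyknosed or fragmented nuclei and pyknosed cells into mitotic or apoptotic. Tubulin, mitochondrial-mass and membrane-permeability phenotypes are per cents of healthy-nucleus cells.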

[3] = 6 h, replicate number 1, timepoint 6 hours
[4] = 12 h, replicate number 1, timepoint 12 hours
[5] = 18 h, replicate number 1, timepoint 18 hours
[6] = 24 h, replicate number 1, timepoint 24 hours
[7] = 0 h, replicate number 1, timepoint 0 hours
[8] = 12 h, 1 µM, compound concentration 1 uM, replicate 1
[9] = 12 h, 1 µM, compound concentration 1 uM, replicate 2
[10] = 12 h, 10 µM, compound concentration 10 uM, replicate 1
[11] = 12 h, 10 µM, compound concentration 10 uM, replicate 2
[12] = 24 h, 1 µM, compound concentration 1 uM, replicate 1
[13] = 24 h, 1 µM, compound concentration 1 uM, replicate 2
[14] = 24 h, 10 µM, compound concentration 10 uM, replicate 1
[15] = 24 h, 10 µM, compound concentration 10 uM, replicate 2
[16] = 48 h, 1 µM, compound concentration 1 uM, replicate 1
[17] = 48 h, 1 µM, compound concentration 1 uM, replicate 2
[18] = 48 h, 10 µM, compound concentration 10 uM, replicate 1
[19] = 48 h, 10 µM, compound concentration 10 uM, replicate 2

N#Cc1cccc(C(=O)Nc2cc(-c3ccccc3)nn2-c2ccccc2)c1
Growth Rate (U2OS [1]; 0 h, replicate number 2, timepoint 0 hours): 0
Growth Rate (U2OS [1]; [3]): 0
Growth Rate (U2OS [1]; [4]): 0
Growth Rate (U2OS [1]; 12 h, replicate number 2, timepoint 12 hours): 1
Growth Rate (U2OS [1]; [5]): 0
Growth Rate (U2OS [1]; [6]): 0
Growth Rate (Fibroblast; [7]): 0
Growth Rate (Fibroblast; [3]): 0
Growth Rate (Fibroblast; [4]): 0
Growth Rate (Fibroblast; [5]): 0
Growth Rate (Fibroblast; 18 h, replicate number 2, timepoint 18 hours): 1
Growth Rate (Fibroblast; [6]): 0
Growth Rate (Fibroblast; 24 h, replicate number 2, timepoint 24 hours): 1
Growth Rate (HEK-293T; [7]): 0
Growth Rate (HEK-293T; [3]): 0
Growth Rate (HEK-293T; [4]): 0
Growth Rate (HEK-293T; [5]): 0
Growth Rate (HEK-293T; [6]): 0
Population Apoptotic (%) (U2OS [2]; [8]): 33%
Population Fragmented Nuclei (%) (U2OS [2]; [8]): 14%
Population Healthy Nuclei (%) (U2OS [2]; [8]): 73%
Population Hoechst High Intensity Objects (%) (U2OS [2]; [8]): 9%
Population Membrane Permeable-Phenotype (%) (U2OS [2]; [8]): 2%
Population Mitotic Cells (%) (U2OS [2]; [8]): 66%
Population Normal (%) (U2OS [2]; [8]): 90%
Population Pyknosed Nuclei (%) (U2OS [2]; [8]): 12%
Population Tubulin-Different-Phenotype (%) (U2OS [2]; [8]): 13%
Total Cell Count (U2OS [2]; [8]): 109
Population Apoptotic (%) (U2OS [2]; [9]): 16%
Population Fragmented Nuclei (%) (U2OS [2]; [9]): 5%
Population Healthy Nuclei (%) (U2OS [2]; [9]): 84%
Population Hoechst High Intensity Objects (%) (U2OS [2]; [9]): 3%
Population Membrane Permeable-Phenotype (%) (U2OS [2]; [9]): 6%
Population Mitochondria Different-Phenotype (%) (U2OS [2]; [9]): 8%
Population Mitotic Cells (%) (U2OS [2]; [9]): 83%
Population Normal (%) (U2OS [2]; [9]): 96%
Population Pyknosed Nuclei (%) (U2OS [2]; [9]): 10%
Population Tubulin-Different-Phenotype (%) (U2OS [2]; [9]): 16%
Total Cell Count (U2OS [2]; [9]): 59
Population Apoptotic (%) (U2OS [2]; [10]): 50%
Population Fragmented Nuclei (%) (U2OS [2]; [10]): 14%
Population Healthy Nuclei (%) (U2OS [2]; [10]): 69%
Population Hoechst High Intensity Objects (%) (U2OS [2]; [10]): 6%
Population Membrane Permeable-Phenotype (%) (U2OS [2]; [10]): 22%
Population Mitochondria Different-Phenotype (%) (U2OS [2]; [10]): 86%
Population Mitotic Cells (%) (U2OS [2]; [10]): 50%
Population Normal (%) (U2OS [2]; [10]): 93%
Population Pyknosed Nuclei (%) (U2OS [2]; [10]): 15%
Population Tubulin-Different-Phenotype (%) (U2OS [2]; [10]): 100%
Total Cell Count (U2OS [2]; [10]): 121
Population Apoptotic (%) (U2OS [2]; [11]): 45%
Population Fragmented Nuclei (%) (U2OS [2]; [11]): 9%
Population Healthy Nuclei (%) (U2OS [2]; [11]): 60%
Population Hoechst High Intensity Objects (%) (U2OS [2]; [11]): 9%
Population Membrane Permeable-Phenotype (%) (U2OS [2]; [11]): 15%
Population Mitochondria Different-Phenotype (%) (U2OS [2]; [11]): 84%
Population Mitotic Cells (%) (U2OS [2]; [11]): 55%
Population Normal (%) (U2OS [2]; [11]): 90%
Population Pyknosed Nuclei (%) (U2OS [2]; [11]): 30%
Population Tubulin-Different-Phenotype (%) (U2OS [2]; [11]): 97%
Total Cell Count (U2OS [2]; [11]): 72
Population Apoptotic (%) (U2OS [2]; [12]): 23%
Population Fragmented Nuclei (%) (U2OS [2]; [12]): 13%
Population Healthy Nuclei (%) (U2OS [2]; [12]): 76%
Population Hoechst High Intensity Objects (%) (U2OS [2]; [12]): 11%
Population Mitochondria Different-Phenotype (%) (U2OS [2]; [12]): 5%
Population Mitotic Cells (%) (U2OS [2]; [12]): 76%
Population Normal (%) (U2OS [2]; [12]): 88%
Population Tubulin-Different-Phenotype (%) (U2OS [2]; [12]): 3%
Total Cell Count (U2OS [2]; [12]): 137
Population Apoptotic (%) (U2OS [2]; [13]): 14%
Population Fragmented Nuclei (%) (U2OS [2]; [13]): 3%
Population Healthy Nuclei (%) (U2OS [2]; [13]): 86%
Population Hoechst High Intensity Objects (%) (U2OS [2]; [13]): 4%
Population Membrane Permeable-Phenotype (%) (U2OS [2]; [13]): 1%
Population Mitochondria Different-Phenotype (%) (U2OS [2]; [13]): 8%
Population Mitotic Cells (%) (U2OS [2]; [13]): 85%
Population Normal (%) (U2OS [2]; [13]): 95%
Population Pyknosed Nuclei (%) (U2OS [2]; [13]): 10%
Population Tubulin-Different-Phenotype (%) (U2OS [2]; [13]): 7%
Total Cell Count (U2OS [2]; [13]): 68
Population Apoptotic (%) (U2OS [2]; [14]): 35%
Population Fragmented Nuclei (%) (U2OS [2]; [14]): 19%
Population Healthy Nuclei (%) (U2OS [2]; [14]): 55%
Population Hoechst High Intensity Objects (%) (U2OS [2]; [14]): 8%
Population Membrane Permeable-Phenotype (%) (U2OS [2]; [14]): 33%
Population Mitochondria Different-Phenotype (%) (U2OS [2]; [14]): 78%
Population Mitotic Cells (%) (U2OS [2]; [14]): 64%
Population Normal (%) (U2OS [2]; [14]): 91%
Population Pyknosed Nuclei (%) (U2OS [2]; [14]): 25%
Population Tubulin-Different-Phenotype (%) (U2OS [2]; [14]): 98%
Total Cell Count (U2OS [2]; [14]): 119
Population Apoptotic (%) (U2OS [2]; [15]): 42%
Population Fragmented Nuclei (%) (U2OS [2]; [15]): 9%
Population Healthy Nuclei (%) (U2OS [2]; [15]): 67%
Population Hoechst High Intensity Objects (%) (U2OS [2]; [15]): 6%
Population Membrane Permeable-Phenotype (%) (U2OS [2]; [15]): 30%
Population Mitochondria Different-Phenotype (%) (U2OS [2]; [15]): 71%
Population Mitotic Cells (%) (U2OS [2]; [15]): 57%
Population Normal (%) (U2OS [2]; [15]): 93%
Population Pyknosed Nuclei (%) (U2OS [2]; [15]): 22%
Population Tubulin-Different-Phenotype (%) (U2OS [2]; [15]): 95%
Total Cell Count (U2OS [2]; [15]): 66
Population Apoptotic (%) (U2OS [2]; [16]): 38%
Population Fragmented Nuclei (%) (U2OS [2]; [16]): 10%
Population Healthy Nuclei (%) (U2OS [2]; [16]): 82%
Population Hoechst High Intensity Objects (%) (U2OS [2]; [16]): 5%
Population Membrane Permeable-Phenotype (%) (U2OS [2]; [16]): 2%
Population Mitochondria Different-Phenotype (%) (U2OS [2]; [16]): 2%
Population Mitotic Cells (%) (U2OS [2]; [16]): 61%
Population Normal (%) (U2OS [2]; [16]): 94%
Population Pyknosed Nuclei (%) (U2OS [2]; [16]): 7%
Population Tubulin-Different-Phenotype (%) (U2OS [2]; [16]): 4%
Total Cell Count (U2OS [2]; [16]): 190
Population Apoptotic (%) (U2OS [2]; [17]): 20%
Population Fragmented Nuclei (%) (U2OS [2]; [17]): 3%
Population Healthy Nuclei (%) (U2OS [2]; [17]): 86%
Population Hoechst High Intensity Objects (%) (U2OS [2]; [17]): 4%
Population Membrane Permeable-Phenotype (%) (U2OS [2]; [17]): 4%
Population Mitochondria Different-Phenotype (%) (U2OS [2]; [17]): 13%
Population Mitotic Cells (%) (U2OS [2]; [17]): 80%
Population Normal (%) (U2OS [2]; [17]): 95%
Population Pyknosed Nuclei (%) (U2OS [2]; [17]): 10%
Population Tubulin-Different-Phenotype (%) (U2OS [2]; [17]): 9%
Total Cell Count (U2OS [2]; [17]): 98
Population Apoptotic (%) (U2OS [2]; [18]): 59%
Population Fragmented Nuclei (%) (U2OS [2]; [18]): 17%
Population Healthy Nuclei (%) (U2OS [2]; [18]): 58%
Population Hoechst High Intensity Objects (%) (U2OS [2]; [18]): 10%
Population Membrane Permeable-Phenotype (%) (U2OS [2]; [18]): 32%
Population Mitochondria Different-Phenotype (%) (U2OS [2]; [18]): 67%
Population Mitotic Cells (%) (U2OS [2]; [18]): 40%
Population Normal (%) (U2OS [2]; [18]): 89%
Population Pyknosed Nuclei (%) (U2OS [2]; [18]): 24%
Population Tubulin-Different-Phenotype (%) (U2OS [2]; [18]): 100%
Total Cell Count (U2OS [2]; [18]): 123
Population Apoptotic (%) (U2OS [2]; [19]): 55%
Population Fragmented Nuclei (%) (U2OS [2]; [19]): 13%
Population Healthy Nuclei (%) (U2OS [2]; [19]): 60%
Population Hoechst High Intensity Objects (%) (U2OS [2]; [19]): 11%
Population Membrane Permeable-Phenotype (%) (U2OS [2]; [19]): 52%
Population Mitochondria Different-Phenotype (%) (U2OS [2]; [19]): 42%
Population Mitotic Cells (%) (U2OS [2]; [19]): 44%
Population Normal (%) (U2OS [2]; [19]): 88%
Population Pyknosed Nuclei (%) (U2OS [2]; [19]): 26%
Population Tubulin-Different-Phenotype (%) (U2OS [2]; [19]): 97%
Total Cell Count (U2OS [2]; [19]): 78
